Results from ChEMBL document CHEMBL4270650, “Discovery of novel human inosine 5'-monophosphate dehydrogenase 2 (hIMPDH2) inhibitors as potential anticancer agents” (Eur J Med Chem, 2018).
pIC50: −log10 of the molar value. ≈ marks a conversion by molar mass, not a printed value. Where a name gives a salt, the structure may show the parent alone. Values belong to the compound of their own block, whether it stands above or below them. Calls of active or inactive are those of the source. No cut-off for these calls is given here.

Legend:
[1] = molecular target: T1, Inosine-5'-monophosphate dehydrogenase 2 (Homo sapiens, UniProt P12268); assay: Inhibition of human IMPDH2 using IMP as substrate in presence of NAD+ after 30 mins
How it was run: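 Purchased purified hIMPDH2, 0.15 mU/well, in 100 mM Tris-HCl pH 8.6, 100 mM KCl, 5 mM DTT and 4% v/v DMSO. Started with 0.2 mM IMP plus 0.2 mM NAD+ and run 30 min at 37 °C. NADH read at 340 nm.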

[2] = molecular target: T1, Inosine-5'-monophosphate dehydrogenase 2; assay: Inhibition of human IMPDH2 using IMP at 10 uM as substrate in presence of NAD+ after 30 mins relative to control
How it was run: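 Purchased purified hIMPDH2, 0.15 mU/well, in 100 mM Tris-HCl pH 8.6, 100 mM KCl, 5 mM DTT and 4% v/v DMSO. Started with 0.2 mM IMP plus 0.2 mM NAD+ and run 30 min at 37 °C. NADH read at 340 nm. Screen at 10 µM gave % inhibition.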

[3] = Cytotoxicity against mouse NIH/3T3 cells assessed as cell viability at 100 uM after 48 hrs by MTT assay relative to control; assay type: cell-based, NIH3T3; conditions: read-out: Activity
How it was run: (§1)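 NIH-3T3 mouse embryonic fibroblasts grown in DMEM with 10% FBS and penicillin-streptomycin at 37 °C, 5% CO2. Seeded at 10,000 cells/well and dosed after 24 hr, DMSO vehicle, triplicate wells. After 48 hr exposure, MTT (5 mg/mL) added for 4 hr and formazan dissolved in DMSO. Absorbance read at 540/630 nm. Viability expressed as % of control, mean ± SD.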

MDA-MB-231 [4] = assay: Cytotoxicity against human MDA-MB-231 cells assessed as reduction in cell viability after 48 hrs by MTT assay; assay type: functional, cell-based; conditions: MDA-MB-231, 48 h
How it was run: (§2)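 Cells grown in DMEM with 10% FBS and penicillin-streptomycin at 37 °C, 5% CO2. Seeded at 10,000 (MDA-MB-231), 8,000 (DU145) or 5,000 (U87 MG) cells/well. Treated 24 hr later with 0.01–100 µM, each dilution in triplicate, DMSO vehicle. After 48 hr, MTT (5 mg/mL) for 4 hr, formazan dissolved in DMSO. Absorbance read at 540 nm with 630 nm background. IC50 taken from mean of triplicate readings.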

DU-145 [5] = assay: Cytotoxicity against human DU145 cells assessed as reduction in cell viability after 48 hrs by MTT assay; assay type: functional, cell-based; conditions: DU-145, 48 h; how it was run: as §2
[6] = Cytotoxicity against mouse NIH/3T3 cells assessed as cell viability at 10 uM after 48 hrs by MTT assay relative to control; assay type: cell-based, NIH3T3; conditions: read-out: Activity; how it was run: as §1
[7] = Solubility in pH 7.4 sodium phosphate buffer after 2 hrs by HPLC analysis; assay type: physicochemical; conditions: read-out: -log(solubility) (converted)
How it was run: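 DMSO stock diluted 1:100 into 50 mM sodium phosphate, pH 7.4, and shaken 2 hr at 37 °C, 200 rpm. Centrifuged 20 min at 4000 rpm; supernatant diluted 1:1 with acetonitrile and filtered. Quantified by C18 HPLC (acetonitrile:water 80:20, isocratic) against a calibration curve of 0.78–100 µM made in 1:1 buffer/acetonitrile.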

[8] = Octanol-buffer partition coefficient, log D of the compound at pH 7.4 after 2 hrs by HPLC analysis; assay type: physicochemical
How it was run: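 DMSO stock added to pre-saturated 1:1 1-octanol/pH 7.4 buffer and shaken 2 hr at 37 °C, 200 rpm. Phases separated and each quantified by HPLC on a C18 column with isocratic acetonitrile:water 80:20 at 1 mL/min. logD7.4 taken from the octanol-to-buffer concentration ratio.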

DU-145 [9] = assay: Potency index, ratio of mycophenolic acid IC50 to compound IC50 for cytotoxicity against human DU145 cells; assay type: functional
MDA-MB-231 [10] = assay: Potency index, ratio of mycophenolic acid IC50 to compound IC50 for cytotoxicity against human MDA-MB-231 cells; assay type: functional
U-87 MG [11] = assay: Cytotoxicity against human U87MG cells assessed as reduction in cell viability after 48 hrs by MTT assay; assay type: functional, cell-based, U-87MG ATCC; how it was run: as §2
[12] = Cytotoxicity against human PBMC assessed as cell viability at 10 uM after 48 hrs by MTT assay relative to control; assay type: cell-based; conditions: read-out: Activity
U-87 MG [13] = assay: Potency index, ratio of mycophenolic acid IC50 to compound IC50 for cytotoxicity against human U87MG cells; assay type: functional, U-87MG ATCC

SMILES: COc1cc(/C=C/C(=O)c2ccc(OCC(=O)Nc3ccc4c(c3)COC4=O)cc2)cc(OC)c1OC
- pIC50 [1]: 5.13
- inhibition [2]: 71.3%

SMILES: COc1cc(C(=O)/C=C/c2cc(OC)c(OC)c(OC)c2)ccc1OCC(=O)Nc1ccc2c(c1)COC2=O
- inhibition [2]: 19.9%

SMILES: CCCCOc1ccc(/C=C/C(=O)c2ccc(OCC(=O)Nc3ccc4c(c3)COC4=O)cc2)cc1
- inhibition [2]: 57.7%

SMILES: COc1ccc(/C=C/C(=O)c2ccc(OCC(=O)NCc3ccc4c(c3)OCO4)cc2)cc1OC
- inhibition [2]: inactive

SMILES: COc1ccc(/C=C/C(=O)c2ccc(OCC(=O)Nc3ccc4c(c3)COC4=O)cc2)cc1OC
- inhibition [2]: 65.5%

SMILES: COc1ccc(NC(=O)COc2ccc(C(=O)/C=C/c3ccc(Cl)cc3)cc2)cc1OC
- inhibition [2]: 30.1%

SMILES: CCOc1ccc(/C=C/C(=O)c2ccc(OCC(=O)Nc3ccc(OC)c(OC)c3)cc2)cc1
- inhibition [2]: 63.5%

SMILES: COc1ccc(/C=C/C(=O)c2cccc(OCC(=O)Nc3ccc(OC)c(OC)c3)c2)cc1OC
- inhibition [2]: 23.3%

SMILES: COc1ccc(/C=C/C(=O)c2ccc(OCC(=O)Nc3ccc4c(c3)COC4=O)cc2)cc1
- pIC50 [1]: 6.18
- viability at 48 h, 100 µM [3]: 63.7%
- pIC50 (MDA-MB-231 [4]): 5.52
- pIC50 (DU-145 [5]): 5.67
- viability at 48 h, 10 µM [12]: 86%
- viability at 48 h, 10 µM [6]: 90.9%
- inhibition [2]: 95.6%
- pIC50 (U-87 MG [11]): 5.31

SMILES: O=C(COc1ccc(C(=O)/C=C/c2cccs2)cc1)Nc1ccc2c(c1)COC2=O
- pIC50 [1]: 5.34
- inhibition [2]: 76.3%

SMILES: COc1cccc(/C=C/C(=O)c2ccc(OCC(=O)Nc3ccc4c(c3)COC4=O)cc2)c1
- pIC50 [1]: 6.44
- viability at 48 h, 100 µM [3]: 62.6%
- pIC50 (MDA-MB-231 [4]): 5.47
- pIC50 (DU-145 [5]): 5.59
- viability at 48 h, 10 µM [6]: 87.1%
- inhibition [2]: 91.5%
- pIC50 (U-87 MG [11]): 5.24

SMILES: O=C(COc1ccc(C(=O)/C=C/c2c(F)cccc2F)cc1)NCc1ccc2c(c1)OCO2
- inhibition [2]: inactive

SMILES: COc1c(C)c2c(c(O)c1C/C=C(\C)CCC(=O)O)C(=O)OC2 [MYCOPHENOLIC ACID]
- viability at 48 h, 100 µM [3]: 40.7%
- pIC50 (MDA-MB-231 [4]): 5.36
- pIC50 (DU-145 [5]): 5.53
- viability at 48 h, 10 µM [12]: 63%
- viability at 48 h, 10 µM [6]: 65.2%
- pIC50 (U-87 MG [11]): 4.97

SMILES: O=C(COc1ccc(C(=O)/C=C/c2ccccc2)cc1)Nc1ccc2c(c1)COC2=O
- pIC50 [1]: 6.10
- inhibition [2]: 79.1%

SMILES: COc1ccc(/C=C/C(=O)c2ccc(OCC(=O)NCc3ccc4c(c3)OCO4)cc2)cc1
- inhibition [2]: inactive

SMILES: COc1cccc2c1C(=O)c1c(O)c3c(c(O)c1C2=O)C[C@@](O)(C(=O)CO)C[C@@H]3O[C@H]1C[C@H](N)[C@H](O)[C@H](C)O1 [DOXORUBICIN HYDROCHLORIDE]
- viability at 48 h, 100 µM [3]: 6.73%
- pIC50 (MDA-MB-231 [4]): 6.27
- pIC50 (DU-145 [5]): 6.68
- viability at 48 h, 10 µM [6]: 15.6%
- pIC50 (U-87 MG [11]): 6.96

SMILES: COc1ccc(NC(=O)COc2ccc(C(=O)/C=C/c3cc(OC)c(OC)c(OC)c3)cc2)cc1OC
- inhibition [2]: 20.6%

SMILES: COc1cc(/C=C/C(=O)c2cccc(OCC(=O)Nc3ccc4c(c3)COC4=O)c2)cc(OC)c1OC
- inhibition [2]: 63.7%

SMILES: O=C(COc1ccc(C(=O)/C=C/c2ccco2)cc1)Nc1ccc2c(c1)COC2=O
- inhibition [2]: 57.3%

SMILES: O=C(COc1ccc(/C=C/C(=O)c2ccc(F)cc2)cc1)Nc1ccc2c(c1)COC2=O
- pIC50 [1]: 6.24
- viability at 48 h, 100 µM [3]: 80.2%
- pIC50 (MDA-MB-231 [4]): 5.27
- pIC50 (DU-145 [5]): 5.16
- viability at 48 h, 10 µM [6]: 90.3%
- inhibition [2]: 87.9%
- pIC50 (U-87 MG [11]): 5.22

SMILES: COc1ccc(NC(=O)COc2ccc(C(=O)/C=C/c3ccco3)cc2)cc1OC
- inhibition [2]: 21.3%

SMILES: COc1ccc(/C=C/C(=O)c2ccc(OCC(=O)Nc3ccc(OC)c(OC)c3)cc2)cc1
- inhibition [2]: 33.6%

SMILES: COc1ccc(NC(=O)COc2ccc(C(=O)/C=C/c3c(F)cccc3F)cc2)cc1OC
- inhibition [2]: 35.9%

Continued, in another order:

- inhibition [2]: 39.1%
SMILES: O=C(COc1ccc(C(=O)/C=C/c2ccc(OCc3ccc(Cl)cc3)cc2)cc1)Nc1ccc2c(c1)COC2=O

- pIC50 [1]: 6.37
- solubility at 2 h [7]: 1.55 µM (≈ 0.64 µg/mL)
- logD at 2 h [8]: 2.79
- inhibition [2]: 93.7%
SMILES: O=C(COc1cccc(C(=O)/C=C/c2ccccc2)c1)Nc1ccc2c(c1)COC2=O
- viability at 48 h, 100 µM [3]: 67.6%
- pIC50 (MDA-MB-231 [4]): 5.96
- pIC50 (DU-145 [5]): 5.76
- viability at 48 h, 10 µM [6]: 96.7%
- Ratio IC50 (DU-145 [9]): 1.7
- Ratio IC50 (MDA-MB-231 [10]): 4
- pIC50 (U-87 MG [11]): 5.40

- inhibition [2]: 36.7%
SMILES: O=C(COc1ccc(C(=O)/C=C/c2ccc(OCc3ccc(Cl)cc3Cl)cc2)cc1)Nc1ccc2c(c1)COC2=O

- inhibition [2]: 57%
SMILES: COc1ccc(/C=C/C(=O)c2cccc(OCC(=O)Nc3ccc4c(c3)COC4=O)c2)cc1OC

- inhibition [2]: 28.8%
SMILES: COc1cccc(/C=C/C(=O)c2ccc(OCC(=O)Nc3ccc(OC)c(OC)c3)cc2)c1

- inhibition [2]: 24.5%
SMILES: COc1ccc(NC(=O)COc2ccc(C(=O)/C=C/c3cccs3)cc2)cc1OC

- inhibition [2]: 65.5%
SMILES: CCOc1ccc(/C=C/C(=O)c2ccc(OCC(=O)Nc3ccc4c(c3)COC4=O)cc2)cc1

- inhibition [2]: 63.2%
SMILES: O=C(COc1ccc(C(=O)/C=C/c2ccc([N+](=O)[O-])cc2)cc1)Nc1ccc2c(c1)COC2=O

- inhibition [2]: 52.2%
SMILES: O=C(COc1ccc(C(=O)/C=C/c2ccc(OCc3ccccc3)cc2)cc1)Nc1ccc2c(c1)COC2=O

- inhibition [2]: inactive
SMILES: CCOc1ccc(/C=C/C(=O)c2ccc(OCC(=O)NCc3ccc4c(c3)OCO4)cc2)cc1

- inhibition [2]: 59.5%
SMILES: O=C(COc1ccc(C(=O)/C=C/c2ccccc2Cl)cc1)Nc1ccc2c(c1)COC2=O

- inhibition [2]: inactive
SMILES: COc1cc(/C=C/C(=O)c2ccc(OCC(=O)NCc3ccc4c(c3)OCO4)cc2)cc(OC)c1OC

- inhibition [2]: 25.7%
SMILES: COc1ccc(NC(=O)COc2ccc(C(=O)/C=C/c3ccccc3Cl)cc2)cc1OC

- inhibition [2]: 60.1%
SMILES: CCCOc1ccc(/C=C/C(=O)c2ccc(OCC(=O)Nc3ccc4c(c3)COC4=O)cc2)cc1

- inhibition [2]: 62.1%
SMILES: O=C(COc1ccc(C(=O)/C=C/c2ccc(Cl)cc2)cc1)Nc1ccc2c(c1)COC2=O

- pIC50 [1]: 6.44
- solubility at 2 h [7]: 1.55 µM (≈ 0.696 µg/mL)
- logD at 2 h [8]: 2.99
- inhibition [2]: 94.2%
SMILES: O=C(COc1ccc(C(=O)/C=C/c2c(F)cccc2F)cc1)Nc1ccc2c(c1)COC2=O
- viability at 48 h, 100 µM [3]: 70.2%
- pIC50 (MDA-MB-231 [4]): 5.62
- Ratio IC50 (U-87 MG [13]): 3
- pIC50 (DU-145 [5]): 5.72
- viability at 48 h, 10 µM [12]: 77%
- viability at 48 h, 10 µM [6]: 98.5%
- pIC50 (U-87 MG [11]): 5.44
